Measurements from ChEMBL document CHEMBL4002555, “Bioactive Pentacyclic Triterpenoids from the Leaves of Cleistocalyx operculatus” (J Nat Prod, 2016).
pIC50: −log10 of the molar value.

Experiments:
[1] = tested on: RAW264.7; experiment: Anti-inflammatory activity in mouse RAW264.7 cells assessed as inhibition of LPS-induced IL-6 production at 50 uM pretreated for 1 hr followed by LPS stimulation measured after 24 hrs by ELISA relative to control; format: functional
How it was run: (§1)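 LPS-stimulated RAW 264.7 macrophages, with IL-6 and TNF-α production read separately. Test concentrations were 0.4, 2, 10 and 50 μM, and dexamethasone was the reference drug. Results are given as percent inhibition of cytokine production.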

[2] = tested on: RAW264.7; experiment: Anti-inflammatory activity in mouse RAW264.7 cells assessed as inhibition of LPS-induced TNF-alpha production at 50 uM pretreated for 1 hr followed by LPS stimulation measured after 24 hrs by ELISA relative to control; format: functional; how it was run: as §1
[3] = tested on: NCI-N87; experiment: Cytotoxicity against human NCI-N87 cells after 72 hrs by MTT assay; format: functional, cell-based; conditions: NCI-N87, 72 h
How it was run: (§2)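 MTT growth-inhibition assay in human HepG2 hepatocellular, NCI-N87 gastric and MCF-7 breast carcinoma lines, with a doxorubicin positive control. IC50 values are means ± SD from three individual experiments; >10.0 μM was taken as noncytotoxic.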

[4] = tested on: RAW264.7; experiment: Anti-inflammatory activity in mouse RAW264.7 cells assessed as inhibition of LPS-induced IL-6 production at 2 uM pretreated for 1 hr followed by LPS stimulation measured after 24 hrs by ELISA relative to control; format: functional; how it was run: as §1
[5] = Cytotoxicity against mouse RAW264.7 cells assessed as growth inhibition at 50 uM after 72 hrs by MTT assay relative to control; format: cell-based; conditions: read-out: GI
[6] = tested on: MCF7; experiment: Cytotoxicity against human MCF7 cells after 72 hrs by MTT assay; format: functional, cell-based; conditions: MCF7, 72 h; how it was run: as §2
[7] = tested on: RAW264.7; experiment: Anti-inflammatory activity in mouse RAW264.7 cells assessed as inhibition of LPS-induced IL-6 production at 10 uM pretreated for 1 hr followed by LPS stimulation measured after 24 hrs by ELISA relative to control; format: functional; how it was run: as §1
[8] = tested on: RAW264.7; experiment: Anti-inflammatory activity in mouse RAW264.7 cells assessed as inhibition of LPS-induced TNF-alpha production at 10 uM pretreated for 1 hr followed by LPS stimulation measured after 24 hrs by ELISA relative to control; format: functional; how it was run: as §1
[9] = tested on: RAW264.7; experiment: Anti-inflammatory activity in mouse RAW264.7 cells assessed as inhibition of LPS-induced TNF-alpha production at 2 uM pretreated for 1 hr followed by LPS stimulation measured after 24 hrs by ELISA relative to control; format: functional; how it was run: as §1
[10] = tested on: HepG2; experiment: Cytotoxicity against human HepG2 cells after 72 hrs by MTT assay; format: functional, cell-based; conditions: HepG2, 72 h; how it was run: as §2
[11] = tested on: RAW264.7; experiment: Anti-inflammatory activity in mouse RAW264.7 cells assessed as inhibition of LPS-induced TNF-alpha production at 0.4 uM pretreated for 1 hr followed by LPS stimulation measured after 24 hrs by ELISA relative to control; format: functional; how it was run: as §1
[12] = Cytotoxicity against mouse RAW264.7 cells assessed as growth inhibition at 10 uM after 72 hrs by MTT assay relative to control; format: cell-based; conditions: read-out: GI
[13] = tested on: RAW264.7; experiment: Anti-inflammatory activity in mouse RAW264.7 cells assessed as inhibition of LPS-induced IL-6 production at 0.4 uM pretreated for 1 hr followed by LPS stimulation measured after 24 hrs by ELISA relative to control; format: functional; how it was run: as §1

Compound | inhibition at 50 µM [1] | inhibition at 50 µM [2] | pIC50 [3] | inhibition at 2 µM [4] | inhibition at 72 h, 50 µM [5] | pIC50 [6] | inhibition at 10 µM [7] | inhibition at 10 µM [8] | inhibition at 2 µM [9] | pIC50 [10] | inhibition at 0.4 µM [11] | inhibition at 72 h, 10 µM [12] | inhibition at 0.4 µM [13]
CC1(C)CC[C@]2(C(=O)O)CC[C@]3(C)C(=C[C@@H](O)[C@@H]4[C@@]5(C)C[C@@H](O)[C@H](O)[C@@](C)(CO)[C@@H]5CC[C@]43C)[C@@H]2C1 | 74.9% | 65.6% | < 5.00 | 68.1% | < 5% | < 5.00 | 69.9% | 57.7% | 53.7% | < 5.00 |  |  | 
COC(=O)[C@]12CCC(C)(C)CC1=C1CC[C@@H]3[C@@]4(C)CC[C@H](O)C(C)(C)[C@@H]4CC[C@@]3(C)[C@]1(C(=O)O)CC2 |  |  | 5.29 |  |  | < 5.00 |  |  |  | 5.30 |  |  | 
C[C@H]1[C@@H]2[C@H]3CC[C@@H]4[C@@]5(C)CC[C@H](O)C(C)(C)[C@@H]5CC[C@@]4(C)[C@]3(C)CC[C@@]23C[C@@H](O)[C@]1(C)OC3=O | < 50% | < 50% | 5.14 | < 50% |  | < 5.00 | < 50% | < 50% | < 50% | < 5.00 | < 50% | < 5% | < 50%
C[C@H]1[C@H](C)CC[C@]2(C(=O)O)CC[C@]3(C)C(=C[C@@H](O)[C@@H]4[C@@]5(C)C[C@@H](O)[C@H](O)[C@@](C)(CO)[C@@H]5CC[C@]43C)[C@H]12 | < 50% | < 50% | < 5.00 | < 50% |  | < 5.00 | < 50% | < 50% | < 50% | < 5.00 | < 50% | < 5% | < 50%
CC1=CC[C@]2(C(=O)O)CC[C@]3(C=O)[C@H](CC[C@@H]4[C@@]5(C)CC[C@H](O)C(C)(C)[C@@H]5CC[C@]43C)[C@H]2[C@@H]1C |  |  | < 5.00 | 19.2% |  | < 5.00 | 53.8% | 35.9% | 14.1% | < 5.00 | 14.8% | < 5% | 23.6%
C=C1CC[C@]2(C(=O)O)CC[C@]3(C)C(=CC[C@@H]4[C@@]5(C)C[C@@H](O)[C@H](O)C(C)(C)[C@@H]5CC[C@]43C)[C@@H]2[C@H]1C | < 50% | < 50% | < 5.00 | < 50% |  | < 5.00 | < 50% | < 50% | < 50% | < 5.00 | < 50% | < 5% | < 50%
COC(=O)[C@@]12CC[C@]3(C(=O)O)[C@H](CC[C@@H]4[C@@]5(C)CC[C@H](O)C(C)(C)[C@@H]5CC[C@]43C)[C@@H]1[C@@H](C)C(C)=C[C@H]2O | < 50% | < 50% | < 5.00 | < 50% |  | < 5.00 | < 50% | < 50% | < 50% | < 5.00 | < 50% | < 5% | < 50%
C=C1CC[C@]2(C(=O)O)CC[C@]3(C)C(=C[C@@H](O)[C@@H]4[C@@]5(C)C[C@@H](O)[C@H](O)[C@@](C)(CO)[C@@H]5CC[C@]43C)[C@@H]2[C@H]1C | < 50% | < 50% | < 5.00 | < 50% |  | < 5.00 | < 50% | < 50% | < 50% | < 5.00 | < 50% | < 5% | < 50%
CC1=CC[C@]2(C(=O)O)CC[C@]3(C)[C@H](CC[C@@H]4[C@@]5(C)CC[C@H](O)C(C)(C)[C@@H]5CC[C@]43C)[C@H]2[C@@H]1C |  |  | 5.62 |  |  | 5.37 |  |  |  | 5.72 |  |  | 
